From paper PMC12705676 (Scientific Reports, 2025) come the findings set out here.

Series [1] in a line: ABTS radical scavenging assay. The following applies: read-out: ABTS IC50; concentration to scavenge 50% of radicals, mean ± SD. In kind it is biochemical. A digest of the protocol: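 ABTS radical cation generated by reacting ABTS with potassium persulfate, then diluted to an absorbance of about 0.700 at 732 nm. Test compound at several concentrations was mixed with the ABTS⁺ solution and the fall in absorbance recorded. Percent scavenging was calculated against a solvent control, with ascorbic acid as reference antioxidant. Three independent experiments in triplicate, mean ± SD.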

Series [2] concerns PC-3 (human prostate cancer). As to the kind of experiment: SRB cytotoxicity assay, PC-3 cells. In kind it is cell-based. The following applies: for IC50: Homo sapiens, PC-3, 72 h, read-out: IC50 PC-3; for Selectivity index (SI) PC-3: IC50 in GES-1 / IC50 in PC-3. In outline:
(§1)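 Cells plated at 3 × 10³ per well and left 24 h to attach at 37 °C, 5% CO₂. Test compound at 0–100 µM from ethanol stocks (1% final ethanol) for 72 h. Fixation in TCA (10% final), staining with 0.1% SRB, dye solubilized in 10 mM Tris, A540. Viability relative to 1% ethanol vehicle. IC50 from a four-parameter logistic fit with 95% CI; triplicate, three independent runs, mean ± SD. SI = IC50 in GES-1 divided by IC50 in the cancer line.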

Series [3] relates to AGS (human gastric adenocarcinoma). As to the kind of experiment: SRB cytotoxicity assay, AGS cells. Format: cell-based. The following applies: for IC50: Homo sapiens, AGS, 72 h, read-out: IC50 AGS; for Selectivity index (SI) AGS: IC50 in GES-1 / IC50 in AGS. A digest of the protocol: as §1
A general note: Sulforhodamine B stains cellular protein and so reports cell mass.

A short description of a further series: Hemolysis assay. Format: cell-based, human. The following applies: human, washed human red blood cells, Hemolysis (%), 30 min, 37 °C. In outline: (§2)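 Donor blood was collected in EDTA. RBCs were pelleted at 500 × g for 10 min, washed three times in PBS and resuspended in PBS. Cells were exposed to test compound at 10–300 µg/mL for 30 min at 37 °C with gentle agitation, then spun at 1000 × g for 5 min; supernatant hemoglobin was read at 540 nm. Deionized water defined 100% and PBS 0% hemolysis. Triplicate, three independent repeats.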

The subject of another series is human erythrocytes. As to the kind of experiment: Hemolysis assay. Format: cell-based. The following applies: for Hemolysis, result in words: 10–300 µg/mL; for Hemolysis (%): 30 min, 37 °C. In outline:
as §2

In series [4] the test system is HT-29 (human colorectal adenocarcinoma). As to the kind of experiment: SRB cytotoxicity assay, HT-29 cells. In kind it is cell-based. The following applies: for IC50: Homo sapiens, HT-29, 72 h, read-out: IC50 HT-29; for Selectivity index (SI) HT-29: IC50 in GES-1 / IC50 in HT-29. In outline:
as §1

In series [5] the test system is mitochondrial membrane permeability of cancer cell line. Description: Mitochondrial membrane permeability by flow cytometry. In kind it is cell-based, human. The following applies: 48 h, Rhodamine 123, flow cytometry. A general note: A flow cytometer gives signals particle by particle.

Entries after “also recorded” stand apart in the source; their conditions may differ.

As for `O=C1O[C@H]([C@@H](O)CO)C(O)=C1O` [AA, Ascorbic acid, reference compound], the IC50 (as a rule, the midpoint of a concentration-inhibition curve) in series [1] amounted to 141 ± 3.5 µM.

For the compound `CC1(C)C2CC[C@@]1(C)C(=O)/C2=C/c1ccco1` [Compound 4, (1R,3E)-3-[(furan-2-yl)methylidene]-1,7,7-trimethylbicyclo[2.2.1]heptan-2-one], in series [1], the IC50 is 1004 ± 2 µM. Also, in series [2], the IC50 is above 100 µM. Besides, the IC50 in series [3] is above 100 µM. For the same compound, in the series “Hemolysis assay”, the hemolysis at 30 min, 10 µg/mL is 15.7%; the hemolysis at 30 min, 25 µg/mL was found to be 18.2%; the hemolysis at 30 min, 50 µg/mL was 20.1%; the hemolysis at 30 min, 100 µg/mL is 31.8%. In “Hemolysis assay”, this compound returned a hemolysis at 30 min, 200 µg/mL of 41.5% and a hemolysis at 30 min, 300 µg/mL of 49.7%. Further, in the series on human erythrocytes, the “Hemolysis, result in words” value is reported as “concentration dependent increase in hemolysis; also recorded: significant hemolysis”. For the same compound, the IC50 in series [4] is above 100 µM.

Turning to `CC1(C)C2CC[C@]1(C)C(=O)/C2=C/c1cccs1` [Compound 5, (1S,3E)-1,7,7-trimethyl-3-[(thiophen-2-yl)methylidene]bicyclo[2.2.1]heptan-2-one], in series [1], the IC50 is 1301 ± 2.4 µM. Further, in series [2], the IC50 came out at 63.57 ± 0.6 µM and the “Selectivity index (SI) PC-3” value is recorded as 3.0. Also, in series [3], the IC50 was determined as 43.2 ± 0.3 µM and the “Selectivity index (SI) AGS” value was determined as 4.2. In the series “Hemolysis assay”, the hemolysis at 30 min, 10 µg/mL is 0%; the hemolysis at 30 min, 25 µg/mL stood at 0%; the hemolysis at 30 min, 50 µg/mL came out at 1.1%; the hemolysis at 30 min, 100 µg/mL was 3.11%. In the series “Hemolysis assay”, this compound registered a hemolysis at 30 min, 200 µg/mL of 7.4% and a hemolysis at 30 min, 300 µg/mL of 13.8%. In series [4], the IC50 is 87.5 ± 0.5 µM and the “Selectivity index (SI) HT-29” value is reported as 2.1. In addition, the “Effect on mitochondrial membrane potential” value in series [5] is given as “loss of the mitochondrial membrane potential”.

For `O=c1[nH]cc(F)c(=O)[nH]1` [Compound 5-FU, 5-fluorouracil, reference compound], the IC50 in series [2] is 16.4 ± 0.6 µM. For the same compound, in series [3], the IC50 was found to be 56.1 ± 0.5 µM and the “Selectivity index (SI) AGS” value was found to be 2.5. In series [4], the IC50 turned out to be 2.9 ± 0.7 µM and the “Selectivity index (SI) HT-29” value is on record as 48.3.

For the compound `CC1(C)C2CC[C@@]1(C)C(=O)/C2=C/c1cccs1` [Compound 6, (1R,3E)-1,7,7-trimethyl-3-[(thiophen-2-yl)methylidene]bicyclo[2.2.1]heptan-2-one], the IC50 in series [1] worked out at 1082 ± 1.7 µM. Also, in series [2], the IC50 was above 100 µM. The IC50 in series [3] is above 100 µM. Further, in “Hemolysis assay”, the hemolysis at 30 min, 10 µg/mL worked out at 6.36%; the hemolysis at 30 min, 25 µg/mL came to 7.07%; the hemolysis at 30 min, 50 µg/mL worked out at 16.8%; the hemolysis at 30 min, 100 µg/mL was determined as 21.6%. In “Hemolysis assay”, this compound had a hemolysis at 30 min, 200 µg/mL of 26.7% and a hemolysis at 30 min, 300 µg/mL of 29%. Also, in the series on human erythrocytes, the “Hemolysis, result in words” value was “concentration dependent increase in hemolysis”. Also, the IC50 in series [4] is above 100 µM.

For the compound `CC1(C)C2CC[C@]1(C)C(=O)/C2=C/c1ccoc1` [Compound 7, (1S,3E)-3-[(furan-3-yl)methylidene]-1,7,7-trimethylbicyclo[2.2.1]heptan-2-one], the IC50 in series [1] came out at 1046 ± 3.3 µM. Also, in series [2], the IC50 was above 100 µM. The IC50 in series [3] is above 100 µM. In the series “Hemolysis assay”, the hemolysis at 30 min, 10 µg/mL was determined as 0%; the hemolysis at 30 min, 25 µg/mL is 0%; the hemolysis at 30 min, 50 µg/mL turned out to be 0%; the hemolysis at 30 min, 100 µg/mL came out at 1.81%. For the same compound, in “Hemolysis assay”, the hemolysis at 30 min, 200 µg/mL is 3.12% and the hemolysis at 30 min, 300 µg/mL was determined as 5.97%. The IC50 in series [4] is above 100 µM.

Take `CC1(C)C2CC[C@@]1(C)C(=O)/C2=C/c1ccoc1` [Compound 8, (1R,3E)-3-[(furan-3-yl)methylidene]-1,7,7-trimethylbicyclo[2.2.1]heptan-2-one]: the IC50 in series [1] was 1344 ± 3.4 µM. The IC50 in series [2] is above 100 µM. Further, in series [3], the IC50 is above 100 µM. Moreover, in “Hemolysis assay”, the hemolysis at 30 min, 10 µg/mL is 0%; the hemolysis at 30 min, 25 µg/mL is 2.53%; the hemolysis at 30 min, 50 µg/mL was 6.29%; the hemolysis at 30 min, 100 µg/mL came out at 8.5%. Further, in “Hemolysis assay”, the hemolysis at 30 min, 200 µg/mL amounted to 9.74% and the hemolysis at 30 min, 300 µg/mL was found to be 12.2%. The half-inhibitory concentration (IC50) in series [4] is above 100 µM.

As for `CC1(C)C2CC[C@]1(C)C(=O)/C2=C/c1cc2ccccc2o1` [Compound 9, (1S,3E)-3-[(1-benzofuran-2-yl)methylidene]-1,7,7-trimethylbicyclo[2.2.1]heptan-2-one], the IC50 in series [1] stood at 954.7 ± 2.7 µM. In series [2], the IC50 was 97 ± 0.2 µM and the “Selectivity index (SI) PC-3” value came out at 2.3. In series [3], the IC50 was 31.8 ± 0.4 µM and the “Selectivity index (SI) AGS” value was determined as 7.0. Moreover, in the series “Hemolysis assay”, the hemolysis at 30 min, 10 µg/mL came to 2.01%; the hemolysis at 30 min, 25 µg/mL stood at 3.31%; the hemolysis at 30 min, 50 µg/mL is 6.36%; the hemolysis at 30 min, 100 µg/mL is 8.05%. In the series “Hemolysis assay”, this compound registered a hemolysis at 30 min, 200 µg/mL of 12.9% and a hemolysis at 30 min, 300 µg/mL of 13.4%. For the same compound, in series [4], the IC50 was found to be 76.3 ± 0.2 µM and the “Selectivity index (SI) HT-29” value was found to be 3.0. In series [5], the “Effect on mitochondrial membrane potential” value was “loss of the mitochondrial membrane potential”.

As for `CC1(C)C2CC[C@@]1(C)C(=O)/C2=C/c1cc2ccccc2o1` [Compound 10, (1R,3E)-3-[(1-benzofuran-2-yl)methylidene]-1,7,7-trimethylbicyclo[2.2.1]heptan-2-one], the IC50 in series [1] was 1146 ± 3.7 µM. In addition, the half-inhibitory concentration (IC50) in series [2] was above 100 µM. Also, the IC50 in series [3] was above 100 µM. Moreover, in “Hemolysis assay”, the hemolysis at 30 min, 10 µg/mL was found to be 0%; the hemolysis at 30 min, 25 µg/mL is 0.38%; the hemolysis at 30 min, 50 µg/mL was 3.12%; the hemolysis at 30 min, 100 µg/mL amounted to 5.84%. In the series “Hemolysis assay”, the hemolysis at 30 min, 200 µg/mL was determined as 6.16% and the hemolysis at 30 min, 300 µg/mL was 8.05%. In series [4], the IC50 is above 100 µM.

As for `CC1(C)C2CC[C@]1(C)C(=O)/C2=C/c1ccsc1` [Compound 11, (1S,3E)-1,7,7-trimethyl-3-[(thiophen-3-yl)methylidene]bicyclo[2.2.1]heptan-2-one], the IC50 in series [1] was 1396 ± 3.8 µM. In “Hemolysis assay”, the hemolysis at 30 min, 10 µg/mL is 0%; the hemolysis at 30 min, 25 µg/mL is 0.77%; the hemolysis at 30 min, 50 µg/mL stood at 5.25%; the hemolysis at 30 min, 100 µg/mL turned out to be 7.2%. In “Hemolysis assay”, the hemolysis at 30 min, 200 µg/mL stood at 11.2% and the hemolysis at 30 min, 300 µg/mL worked out at 13.2%.

As for `CC1(C)C2CC[C@@]1(C)C(=O)/C2=C/c1ccsc1` [Compound 12, (1R,3E)-1,7,7-trimethyl-3-[(thiophen-3-yl)methylidene]bicyclo[2.2.1]heptan-2-one], the IC50 in series [1] stood at 1025 ± 3.5 µM. In the series “Hemolysis assay”, this compound showed a hemolysis at 30 min, 10 µg/mL of 5.9%; a hemolysis at 30 min, 25 µg/mL of 6.81%; a hemolysis at 30 min, 50 µg/mL of 7.92%; a hemolysis at 30 min, 100 µg/mL of 9.41%. In the series “Hemolysis assay”, this compound returned a hemolysis at 30 min, 200 µg/mL of 10.2% and a hemolysis at 30 min, 300 µg/mL of 12.5%. Moreover, in the series on human erythrocytes, the “Hemolysis, result in words” value is reported as “concentration dependent increase in hemolysis”.

Turning to `COc1cccc2c1C(=O)c1c(O)c3c(c(O)c1C2=O)C[C@@](O)(C(C)=O)C[C@@H]3O[C@H]1C[C@H](N)[C@H](O)[C@H](C)O1` [Daunorubicin, reference compound], in series [2], the IC50 is 10.4 ± 0.4 µM and the “Selectivity index (SI) PC-3” value is 33.9. Also, in series [3], the IC50 turned out to be 13 ± 0.3 µM and the “Selectivity index (SI) AGS” value worked out at 27.1. For the same compound, in series [4], the IC50 was determined as 15.1 ± 0.5 µM and the “Selectivity index (SI) HT-29” value is on record as 23.3.

With “Triton X-100 [Triton X-100 1%, reference compound]”, the “Hemolysis (%)” value with human erythrocytes (10 µg/mL), with human erythrocytes (25 µg/mL), with human erythrocytes (50 µg/mL), in the series with human erythrocytes (100 µg/mL), in the series with human erythrocytes (200 µg/mL) and in the series with human erythrocytes (300 µg/mL) was 100% in each case.
